Data from ChEMBL document CHEMBL1681654, “Structure and activity relationship of 2-(substituted benzoyl)-hydroxyindoles as novel CaMKII inhibitors” (Bioorg Med Chem Lett, 2011).

Assay: Inhibition of recombinant CAMK2 expressed in Sf9 cells after 20 mins
Procedure, shortened: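 Baculovirus-expressed CaMKII from infected Sf9 cells (harvested day 3), purified on calmodulin affinity resin. Assayed in 25 mM Tris–HCl pH 7.5, 2 mM DTT, 10 mM MgCl₂, 0.1% CHAPS, 1 mM CaCl₂ with autocamtide-2 substrate, CaM and [γ-³³P]ATP (350–1500 cpm/pmol); 20 min, 30 °C. Reaction spotted onto P30 filtermat, washed with 75 mM phosphoric acid, counted by scintillation.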

SMILES	IC50 [µM]
COc1ccc(C(=O)c2cc3cc(O)ccc3[nH]2)cc1	> 10
O=C(c1ccc(OC(F)(F)F)cc1)c1cc2cc(O)ccc2[nH]1	> 10
Cc1ccc(C(=O)c2cc3cc(O)ccc3[nH]2)cc1	8.8
O=C(c1ccc(OC2CCOC2)cc1)c1cc2cc(O)ccc2[nH]1 (stereo unspecified)	6.8
CC(=O)N1CCC(Oc2ccc(C(=O)c3cc4cc(O)ccc4[nH]3)cc2)CC1	9.9
O=C(c1ccc(Oc2ccccc2)cc1)c1cc2cc(O)ccc2n1S(=O)(=O)c1ccccc1	> 10
O=C(c1ccc(OC2CCNCC2)cc1)c1cc2cc(O)ccc2[nH]1	> 10
O=C(c1ccc(Cl)cc1)c1cc2cc(O)ccc2[nH]1	> 10
O=C(c1ccc(F)cc1)c1cc2cc(O)ccc2[nH]1	> 10
O=C(c1ccccc1)c1cc2cc(O)ccc2[nH]1	10
O=C(c1ccc(OC2CCCC2)cc1)c1cc2cc(O)ccc2[nH]1	3.9
O=C(c1ccc(OC2CCCCC2)cc1)c1cc2cc(O)ccc2[nH]1	2.3
COc1ccc(S(=O)(=O)N(CCO)c2ccccc2CN(C)C/C=C/c2ccc(Cl)cc2)cc1	1.6
CN1CCC(Oc2ccc(C(=O)c3cc4cc(O)ccc4[nH]3)cc2)CC1	> 10

Second part, the compound after the results:

IC50 [µM]	SMILES
1.9	O=C(c1ccc(Oc2ccccc2)cc1)c1cc2cc(O)ccc2n1CCO
0.77	CCOC(=O)Cn1c(C(=O)c2ccc(Oc3ccccc3)cc2)cc2cc(O)ccc21
7.5	O=C(c1ccc(Oc2ccccc2)cc1)c1cc2ccccc2[nH]1
0.61	O=C(c1ccc(Oc2ccccc2)cc1)c1cc2cc(O)ccc2[nH]1
1.8	O=C(O)Cn1c(C(=O)c2ccc(Oc3ccccc3)cc2)cc2cc(O)ccc21
1.3	Cn1c(C(=O)c2ccc(Oc3ccccc3)cc2)cc2cc(O)ccc21
6.4	O=C(c1ccc(-c2ccccc2)cc1)c1cc2cc(O)ccc2[nH]1
2.3	O=C(c1ccc(Oc2ccccc2)cc1)c1cc2ccc(O)cc2[nH]1
> 10	O=C(c1ccc(Oc2ccccc2)cc1)c1cc2nc(O)ccc2[nH]1
1.8	O=C(c1cc2cc(O)ccc2[nH]1)c1ccccc1Oc1ccccc1
6.8	O=C(c1ccc(Oc2ccccc2)cc1)c1cc2cc(O)ncc2[nH]1
1.7	O=C(c1cccc(Oc2ccccc2)c1)c1cc2cc(O)ccc2[nH]1
